# From ChEMBL document CHEMBL1140727, “Structural diversity and plasticity associated with nucleotides targeting orotidine monophosphate decarboxylase” (J Med Chem, 2008)
# Calls of active or inactive are those of the source. The rule behind the calls is not given here.
# What was measured:
# Homo sapiens [1] = species on record: Homo sapiens; experiment: Inhibition of human ODCase upto 10 or 20 mM
# How it was run: (§1)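 Enzyme was a truncated C-terminal portion of human UMP synthase, expressed in E. coli BL-21 with the His6 tag removed by thrombin. Stock (60 µM) was incubated overnight at 4 °C. Enzyme plus nucleotide ([…]) in 50 mM Tris pH 7.5, 1 mM DTT was followed by ITC at 37 °C. Started by a 5.7 µL injection of 5 mM OMP (20 µM final). Competitive Ki fit.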
# [2] = Inhibition of Methanobacterium thermoautotrophicum ODCase; design: species or system Methanothermobacter thermautotrophicus
# [3] = Inhibition of Plasmodium falciparum ODCase
# [4] = Inhibition of human ODCase
# [5] = biological target: T1, Orotidine 5'-phosphate decarboxylase (Saccharomyces cerevisiae S288c, UniProt P03962); experiment: Inhibition of yeast ODCase
# T1 sequence (P03962 whole entry): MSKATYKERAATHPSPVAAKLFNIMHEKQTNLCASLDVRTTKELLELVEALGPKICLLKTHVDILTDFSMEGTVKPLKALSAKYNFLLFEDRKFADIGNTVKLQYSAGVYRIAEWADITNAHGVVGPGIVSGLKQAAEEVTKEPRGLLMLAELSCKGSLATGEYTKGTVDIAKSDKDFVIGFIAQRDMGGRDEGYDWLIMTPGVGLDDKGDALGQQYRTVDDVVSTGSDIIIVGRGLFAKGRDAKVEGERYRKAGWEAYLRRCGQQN
# Plasmodium falciparum [6] = experiment: Inhibition of Plasmodium falciparum ODCase upto 10 or 20 mM
# How it was run: (§2)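 Run by ITC at 37 °C. ODCase stock (60 µM in 50 mM Tris pH 7.5, 20 mM DTT, 40 mM NaCl) was held overnight at room temperature. Final mixture: 60 nM enzyme in degassed 50 mM Tris pH 7.4, 1 mM DTT, with nucleotide varied 0–20 mM. Started by a single 3.4 µL injection of 5 mM OMP. Competitive analysis by rate-equation fit and double-reciprocal plots.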
# [7] = system: Methanothermobacter thermautotrophicus; experiment: Activity of Methanobacterium thermoautotrophcium ODCase
# How it was run: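 Isothermal titration calorimetry at 55 °C. Enzyme stock (20 µM in 50 mM Tris pH 7.5, 20 mM DTT, 40 mM NaCl) was stabilized overnight at room temperature. Assay: 20 nM ODCase in 50 mM Tris pH 7.5, 1 mM DTT, with fixed nucleotide levels (0–20 mM). Started by a single injection of 5 mM OMP (40 µM final). Competitive Ki from rate fitting, checked by double-reciprocal plots.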
# Plasmodium falciparum [8] = experiment: Activity of Plasmodium falciparum ODCase; how it was run: as §2
# Homo sapiens [9] = species on record: Homo sapiens; experiment: Activity of human ODCase; how it was run: as §1
Ki [2],Ki [4],Activity (Plasmodium falciparum [6]),SMILES,Ki [3],also measured
4200 µM,–,–,Nc1nc2c(ncn2[C@@H]2O[C@H](COP(=O)(O)O)[C@@H](O)[C@H]2O)c(=O)[nH]1,2100 µM,Activity (Homo sapiens [1]): inactive
3300 µM,8700 µM,–,Cc1cn([C@H]2C[C@H](O)[C@@H](COP(=O)(O)O)O2)c(=O)[nH]c1=O,10000 µM,–
130 µM,0.7 µM,–,O=c1[nH]c(=O)c2ncn([C@@H]3O[C@H](COP(=O)(O)O)[C@@H](O)[C@H]3O)c2[nH]1,43 µM,Ki [5]: 0.4 µM
3500 µM,4300 µM,inactive,Nc1ncnc2c1ncn2[C@@H]1O[C@H](COP(=O)(O)O)[C@@H](O)[C@H]1O,–,–
1200 µM,1400 µM,inactive,Nc1ccn([C@@H]2O[C@H](COP(=O)(O)O)[C@@H](O)[C@H]2O)c(=O)n1,–,–
–,–,–,O=C(O)c1cc(=O)[nH]c(=O)n1[C@@H]1O[C@H](COP(=O)(O)O)[C@@H](O)[C@H]1O,–,Km [7]: 4.8 µM; kcat [7]: 20.7 s⁻¹; Km (Plasmodium falciparum [8]): 1.3 µM; kcat (Plasmodium falciparum [8]): 6.7 s⁻¹; Km (Homo sapiens [9]): 1.7 µM; kcat (Homo sapiens [9]): 8.1 s⁻¹
330 µM,220 µM,–,O=c1ccn([C@@H]2O[C@H](COP(=O)(O)O)[C@@H](O)[C@H]2O)c(=O)[nH]1,210 µM,–
> 10000 µM,7400 µM,inactive,Nc1ncnc2c1ncn2[C@H]1C[C@H](O)[C@@H](COP(=O)(O)O)O1,–,–
